Here are results for 16 compounds from PubChem BioAssay.

Structures are written as SMILES. Calls of active or inactive are those of the source.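 The calls were made as follows, unless noted: active = viability at or below 10% of carrier control in both of two separate runs; inconclusive = viability at or below 10% in only one of the two runs; inactive = the rest.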

Experiment [1] can be described thus: Her2 expression decrease, cell viability multiplex – SKBR3 breast tumor cells, AlphaScreen, ATP viability, primary screen (AID 461;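 active = Her2 level under about 52% in both replicate screens, with viability over 70% of control, limit read from the data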;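 as to Her2 level: lower value means less Her2 protein in the cells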;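 as to viability: percent of carrier control wells set as 100% viability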). As to conditions: SKBR3 Her2 protein level, 18-24 h, measured here: SKBR3 viability, ATP luminescence, at 10 µM.
Experiment [2] deals with Receptor tyrosine-protein kinase erbB-2 (Homo sapiens) (UniProt P04626). The experiment is described as above. To be noted: 18-24 h, at 10 µM, stronger effect = lower value.
Sequence of Receptor tyrosine-protein kinase erbB-2 (Homo sapiens) (P04626 whole entry, looked up): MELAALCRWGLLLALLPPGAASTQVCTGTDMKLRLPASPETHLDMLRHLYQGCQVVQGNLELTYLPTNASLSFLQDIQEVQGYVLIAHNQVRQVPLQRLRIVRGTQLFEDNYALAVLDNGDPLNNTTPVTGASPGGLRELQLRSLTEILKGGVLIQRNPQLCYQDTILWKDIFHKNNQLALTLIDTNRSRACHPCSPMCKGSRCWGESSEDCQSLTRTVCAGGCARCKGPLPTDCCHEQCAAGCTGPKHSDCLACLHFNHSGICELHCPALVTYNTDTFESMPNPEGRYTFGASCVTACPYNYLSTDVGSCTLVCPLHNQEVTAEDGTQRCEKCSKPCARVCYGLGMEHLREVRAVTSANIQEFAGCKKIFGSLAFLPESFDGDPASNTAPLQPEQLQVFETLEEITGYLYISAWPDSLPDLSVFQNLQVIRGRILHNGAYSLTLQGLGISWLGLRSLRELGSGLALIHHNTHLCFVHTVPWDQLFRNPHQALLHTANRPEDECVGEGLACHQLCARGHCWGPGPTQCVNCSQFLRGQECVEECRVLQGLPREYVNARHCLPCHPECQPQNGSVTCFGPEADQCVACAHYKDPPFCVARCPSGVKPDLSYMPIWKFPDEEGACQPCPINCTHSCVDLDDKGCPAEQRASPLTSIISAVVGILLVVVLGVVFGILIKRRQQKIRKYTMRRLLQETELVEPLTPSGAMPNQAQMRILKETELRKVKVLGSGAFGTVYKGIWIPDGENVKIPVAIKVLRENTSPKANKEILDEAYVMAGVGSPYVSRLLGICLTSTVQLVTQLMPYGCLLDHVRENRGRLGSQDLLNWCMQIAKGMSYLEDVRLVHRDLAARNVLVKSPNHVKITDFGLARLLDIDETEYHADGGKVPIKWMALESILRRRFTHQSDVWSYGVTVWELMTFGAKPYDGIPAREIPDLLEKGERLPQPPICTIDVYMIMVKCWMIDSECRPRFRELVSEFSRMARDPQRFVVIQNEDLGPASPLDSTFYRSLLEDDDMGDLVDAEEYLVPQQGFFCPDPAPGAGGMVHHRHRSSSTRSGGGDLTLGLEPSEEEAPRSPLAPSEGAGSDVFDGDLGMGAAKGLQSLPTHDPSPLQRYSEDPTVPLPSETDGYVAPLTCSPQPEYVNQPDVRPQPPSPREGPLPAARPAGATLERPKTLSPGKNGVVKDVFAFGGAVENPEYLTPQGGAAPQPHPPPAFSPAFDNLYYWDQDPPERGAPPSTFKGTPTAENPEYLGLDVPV
Experiment [3] can be described thus: reduced viability of SK-BR-3 breast cancer cells – cell-based, 24 h, human, pilot screen (AID 572).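 Also: compound exposure lasted between 18 and 24 h rather than exactly 24 h; 100% = carrier-treated control wells.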 To be noted: SK-BR-3 viability, CellTiter-Glo luminescence, at 10 µM, stronger effect = lower value.
Experiment [4] can be described thus: HUVEC growth inhibition – cell-based, human, primary screen (AID 575;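 active = viability at or below 30% in both replicate assays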;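 also: 100% = median of untreated cell wells with 0.1% DMSO on each plate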). As to conditions: HUVEC proliferation, CellTiter-Glo luminescence, 72 h; at 10 µM; stronger effect = lower value. In outline:
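Test system: primary human umbilical vein endothelial cells. Quantity: 1250 cells/well. Compound: single 10 µM dose, 0.1% DMSO, from 5x medium stock. Timing: 72 h treatment at 37 °C. Detection: ATP-based CellTiter-Glo luminescent read. Benchmarks: vehicle and MePR control wells. Format: 384-well plates coated with collagen.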

The nature of experiment [5]: H69AR cell proliferation blockers – human, duplicate replicates, primary screen (AID 580;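 active = viability at or under a set limit in both replicates, limit being median viability minus 3 SD, cut at about 48% in these data, passing the limit was not always enough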;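 also: 100% = mean luminescence of untreated wells and 0% = no signal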). To be noted: H69AR lung tumor cells viability, ATP luminescence, 72 h; at 10 µM; stronger effect = lower value.
Experiment [6] is described as follows: MRP1 drug-resistance reversers in H69AR cells – cell-based, doxorubicin co-treatment, pilot screen (AID 601;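 active = viability loss from added drug above about 55%, and viability with drug at most 40%, in both replicates, limit read from the data, passing the limit was not always enough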). To be noted: CellTiter-Glo, 72 h, at 10 µM; for differential viability (reversal): stronger effect = higher value.
A short description of experiment [7]: yeast transport mutant growth inhibition pilot in 384-well plates, post-Golgi transport modulator project (AID 636; in the data active = inhibition above about 31%). To be noted: absorbance 615 nm, about 18 h, stronger effect = higher value.
The nature of experiment [8]: growth suppression of yeast trafficking mutant, preliminary HTS, modulators of trafficking downstream of Golgi apparatus project, 1536-format plate, OD 615 nm (AID 637; in the data active = inhibition above about 30%). As to conditions: yeast transport mutant growth, absorbance 615 nm, 18 h; stronger effect = higher value.
Where [9] appears, read: H69AR cells + 2 uM doxorubicin, measured here: viability with 2 uM doxorubicin, stronger effect = lower value.
Where [10] appears, read: H69AR cells, compound alone cytotoxicity.

As for `O=C(O)CCCNS(=O)(=O)c1ccc(NCc2ccccc2)c(C(=O)O)c1`, the viability in experiment [1] is 87%; in experiment [3], 87% (inactive); in experiment [4], 92.3% (inactive); in experiment [5], 93% (inactive); in experiment [6] (setting [9]), 91.4%; in experiment [6] (setting [10]), 93%. In addition, in experiment [2], the Her2 level is 94% (inactive). Moreover, the differential viability (reversal) in experiment [6] (H69AR cells + 2 uM doxorubicin) was 1.6% (inactive). For the same compound, the inhibition in experiment [7] is -6.89% (inactive); in experiment [8], 0.83% (inactive).
On to `O=C(CN1CCOCC1)N1CCCc2c1c(=O)oc1ccc(OCc3ccccc3)cc21`, for which the viability is 82% in experiment [1]; 82% (inactive) in experiment [3]; 94.8% (inactive) in experiment [4]; 77.2% (inactive) in experiment [5]; 72.6% in experiment [6] (setting [9]); 77.2% in experiment [6] (setting [10]). Also, the Her2 level in experiment [2] was 99.5% (inactive). The differential viability (reversal) in experiment [6] (H69AR cells + 2 uM doxorubicin) is 4.61% (inactive). In addition, the results for the inhibition in experiment [7] and in experiment [8] were -5.07% (inactive) and -4.1% (inactive), respectively.
Regarding `CCOc1cc(C(=O)N(C)c2ccccc2)cc(OCC)c1OCC`, the viability was 108% in experiment [1]; 108% (inactive) in experiment [3]; 96.4% (inactive) in experiment [4]; 89.2% (inactive) in experiment [5]; 90.7% in experiment [6] (setting [9]); 89.2% in experiment [6] (setting [10]). Further, in experiment [2], the Her2 level is 131% (inactive). Also, in experiment [6] (H69AR cells + 2 uM doxorubicin), the differential viability (reversal) was -1.49% (inactive). Further, the inhibition in experiment [7] was -5.64% (inactive); in experiment [8], -11.3% (inactive).
Regarding `CC(=O)C1=C(O)C(=O)N(Cc2ccco2)C1c1ccc(F)cc1` (stereo not given), the viability in experiment [1] is 102%; in experiment [3] it was 102% (inactive); in experiment [4] it was 123% (inactive); in experiment [5], 109% (inactive); in experiment [6] (setting [9]), 100%; in experiment [6] (setting [10]), 109%. In addition, the Her2 level in experiment [2] was 110% (inactive). In addition, the differential viability (reversal) in experiment [6] (H69AR cells + 2 uM doxorubicin) is 8.52% (inactive). Also, the inhibition is 1.07% (inactive) in experiment [7] and -5% (inactive) in experiment [8].
Consider `Cc1ccc(C)c(S(=O)(=O)NCc2ccc(C(=O)N3CCN(C)CC3)cc2)c1`, for which the viability in experiment [1] was 99.5%; in experiment [3], 99.5% (inactive); in experiment [4] it was 89.7% (inactive); in experiment [5], 91.7% (inactive); in experiment [6] (setting [9]), 86.5%; in experiment [6] (setting [10]) it was 91.7%. In experiment [2], the Her2 level was 85.5% (inactive). Besides, the differential viability (reversal) in experiment [6] (H69AR cells + 2 uM doxorubicin) was 5.15% (inactive). Moreover, the inhibition in experiment [7] is -5.68% (inactive); in experiment [8], -3% (inactive).
With `O=C(c1cccc(C(=O)N2CCN(c3ccccc3)CC2)c1)N1CCN(c2ccccc2)CC1`, the viability in experiment [1] was 95.5%; in experiment [3] it was 95.5% (inactive); in experiment [4], 81.3% (inactive); in experiment [5] it was 90.7% (inactive); in experiment [6] (setting [9]) it was 84%; in experiment [6] (setting [10]) it was 90.7%. Further, the Her2 level in experiment [2] was 106% (inactive). Further, in experiment [6] (H69AR cells + 2 uM doxorubicin), the differential viability (reversal) is 6.69% (inactive). For the same compound, the inhibition in experiment [7] is -2.47% (inactive); in experiment [8], -0.33% (inactive).
`Cc1ccc(NC(=O)C2CC=CCC2C(=O)N2CCCCC2)cc1` (stereo not given): the viability in experiment [1] is 71%; in experiment [3], 71% (inactive); in experiment [4], 95.7% (inactive); in experiment [5], 95.7% (inactive); in experiment [6] (setting [9]), 83.2%; in experiment [6] (setting [10]), 95.7%. Further, the Her2 level in experiment [2] was 76.5% (inactive). Besides, the differential viability (reversal) in experiment [6] (H69AR cells + 2 uM doxorubicin) is 12.5% (inactive). The inhibition in experiment [7] is -5.54% (inactive); in experiment [8] it was -1.31% (inactive).
With `Cc1cc(C)nc(NC(=O)c2ccc(OC(C)C)cc2)n1`, the viability in experiment [1] is 102%; in experiment [3] it was 102% (inactive); in experiment [4], 95.8% (inactive); in experiment [5], 104% (inactive); in experiment [6] (setting [9]), 90.2%; in experiment [6] (setting [10]) it was 104%. In addition, the Her2 level in experiment [2] was 90% (inactive). In experiment [6] (H69AR cells + 2 uM doxorubicin), the differential viability (reversal) was 14.3% (inactive). Moreover, the values for the inhibition in experiment [7] and in experiment [8] were -6.03% (inactive) and -4.13% (inactive), respectively.
With `COc1ccc(-n2c(SCC(=O)Nc3ccc(C(=O)O)cc3)nnc2-c2cccs2)cc1`, the viability in experiment [1] was 112%; in experiment [3] it was 112% (inactive); in experiment [4], 99.4% (inactive); in experiment [5], 109% (inactive); in experiment [6] (setting [9]), 93.4%; in experiment [6] (setting [10]) it was 109%. Also, the Her2 level in experiment [2] was 94% (inactive). For the same compound, the differential viability (reversal) in experiment [6] (H69AR cells + 2 uM doxorubicin) is 15.2% (inactive). For the same compound, the inhibition in experiment [7] was -1.97% (inactive); in experiment [8], -4.36% (inactive).
On to `CCN1CCN(c2nc3c(C)cccn3c(=O)c2/C=C(\C#N)S(=O)(=O)c2ccccc2)CC1`, for which the viability is 93% in experiment [1]; 93% (inactive) in experiment [3]; 89.6% (inactive) in experiment [4]; 75.1% (inactive) in experiment [5]; 82.8% in experiment [6] (setting [9]); 75.1% in experiment [6] (setting [10]). The Her2 level in experiment [2] is 76.5% (inactive). Also, in experiment [6] (H69AR cells + 2 uM doxorubicin), the differential viability (reversal) is -7.74% (inactive). In addition, the values for the inhibition in experiment [7] and in experiment [8] were -2.76% (inactive) and -0.18% (inactive), respectively.
`N#Cc1c(NC(=O)CSc2nc(N)cc(=O)[nH]2)sc2c1CCCCCC2`: the viability in experiment [1] was 104%; in experiment [3], 104% (inactive); in experiment [4], 59.9% (inactive); in experiment [5], 91.5% (inactive); in experiment [6] (setting [9]), 86.1%; in experiment [6] (setting [10]) it was 91.5%. The Her2 level in experiment [2] was 90% (inactive). In addition, in experiment [6] (H69AR cells + 2 uM doxorubicin), the differential viability (reversal) was 5.43% (inactive). Besides, the inhibition in experiment [7] was -0.66% (inactive); in experiment [8] it was -10% (inactive).
`CC1Cc2cc(/C(O)=C3/C(=O)C(=O)N(CCN4CCOCC4)C3c3cccc(O)c3)ccc2O1` (stereo not given): the viability in experiment [1] is 98.5%; in experiment [3], 98.5% (inactive); in experiment [4] it was 98.9% (inactive); in experiment [5] it was 106% (inactive); in experiment [6] (setting [9]), 104%; in experiment [6] (setting [10]), 106%. The Her2 level in experiment [2] is 120% (inactive). The differential viability (reversal) in experiment [6] (H69AR cells + 2 uM doxorubicin) was 2.56% (inactive). The values for the inhibition in experiment [7] and in experiment [8] were 3.2% (inactive) and -5.32% (inactive), respectively.
Take `NC(=O)c1nsnc1-c1ccccc1O`: the viability in experiment [1] is 105%; in experiment [3], 105% (inactive); in experiment [4], 99.9% (inactive); in experiment [5], 90.2% (inactive); in experiment [6] (setting [9]), 97.2%; in experiment [6] (setting [10]) it was 90.2%. Besides, the Her2 level in experiment [2] is 124% (inactive). Besides, the differential viability (reversal) in experiment [6] (H69AR cells + 2 uM doxorubicin) is -6.96% (inactive). Also, the figures for the inhibition in experiment [7] and in experiment [8] were 2.24% (inactive) and 16.8% (inactive), respectively.
For `COc1cccc(C(=O)N2CCCC(c3nc(-c4cccs4)no3)C2)c1` (stereo not given), the viability was 98% in experiment [1]; 98% (inactive) in experiment [3]; 93.4% (inactive) in experiment [4]; 95.5% (inactive) in experiment [5]; 92.6% in experiment [6] (setting [9]); 95.5% in experiment [6] (setting [10]). Moreover, the Her2 level in experiment [2] was 81.5% (inactive). Moreover, in experiment [6] (H69AR cells + 2 uM doxorubicin), the differential viability (reversal) was 2.9% (inactive). For the same compound, the inhibition in experiment [7] is -7.43% (inactive); in experiment [8] it was 4.26% (inactive).
As to `CC(C)(C)OC(=O)N1CCCC1C(=O)N1CCc2ccccc21` (stereo not given), the viability in experiment [1] was 95.5%; in experiment [3], 95.5% (inactive); in experiment [4], 94.9% (inactive); in experiment [5], 84.9% (inactive); in experiment [6] (setting [9]), 89.4%; in experiment [6] (setting [10]), 84.9%. For the same compound, the Her2 level in experiment [2] is 86% (inactive). Besides, in experiment [6] (H69AR cells + 2 uM doxorubicin), the differential viability (reversal) is -4.58% (inactive). For the same compound, the figures for the inhibition in experiment [7] and in experiment [8] were 1.17% (inactive) and -3.81% (inactive), respectively.
On to `COc1ccc(C2(C(=O)N3CCCC3)CCOCC2)cc1OC`, for which the viability was 88.5% in experiment [1]; 88.5% (inactive) in experiment [3]; 82.2% (inactive) in experiment [4]; 97.2% (inactive) in experiment [5]; 87.8% in experiment [6] (setting [9]); 97.2% in experiment [6] (setting [10]). Moreover, in experiment [2], the Her2 level was 126% (inactive). In addition, the differential viability (reversal) in experiment [6] (H69AR cells + 2 uM doxorubicin) is 9.43% (inactive). Further, the inhibition was 3.21% (inactive) in experiment [7] and -11% (inactive) in experiment [8].
